ChEMBL document CHEMBL3045963, “Synthesis of nalidixic acid based hydrazones as novel pesticides” (2010)
Values after ≈ are worked out from the molar mass of the structure shown.

What was measured:
Format in all cases: functional
[1] = system: Callosobruchus maculatus; test: Insecticidal activity against adult Callosobruchus maculatus assessed as mortality at 0.1% at 27 +/-1 degC after 24 hr by contact based film residue method
Summary of the method: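 Lab-reared adults, 2-5 days old, exposed to a dry film: 1 mL of 0.1% compound solution in dichloromethane is swirled in a 90 mm Petri plate and dried 3-5 min. Ten adults per plate are held at 27 ± 1 °C and 70% RH. Mortality is scored at 24 h, with no response to touch counted as dead. Triplicates, solvent control, malathion reference.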

[2] = system: Spodoptera litura; test: Insecticidal activity against third-instar larval stage of prestarved Spodoptera litura in castor leaf assessed as mortality at 0.1% treated for 2 secs before larval infestation measured after 24 hr by feeding method
Summary of the method: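 Castor leaf is dipped 2 s in 0.1% compound solution, air-dried, and placed on moist filter paper in 9 cm Petri plates. Larvae starved 4 h beforehand are released singly, one per plate. Thirty replicates per treatment, solvent control. Mortality is scored after 24 h.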

[3] = system: Fusarium oxysporum; test: Fungicidal activity against Fusarium oxysporum by poisoned food technique; conditions: read-out: ED50 (the source's name)
[4] = system: Alternaria porri; test: Fungicidal activity against Alternaria porri by poisoned food technique; conditions: read-out: ED50 (the source's name)
[5] = system: Rhizoctonia solani; test: Fungicidal activity against Rhizoctonia solani by poisoned food technique; conditions: read-out: ED50 (the source's name)
[6] = system: Macrophomina phaseolina; test: Fungicidal activity against Rhizoctonia bataticola by poisoned food technique; conditions: read-out: ED50 (the source's name)
[7] = system: Athelia rolfsii; test: Fungicidal activity against Athelia rolfsii by poisoned food technique; conditions: Agroathelia rolfsii; read-out: ED50 (the source's name)
[8] = system: Tribolium castaneum; test: Insecticidal activity against adult Tribolium castaneum (red flour beetle) in compound pre-treated green gram grains assessed as mortality at 20 mg/kg after 48 hr by feeding based residue method; conditions: in Vigna radiata
Summary of the method: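 Green gram grains are treated with compound in dichloromethane (0.6 mg in 5 mL) at 20 mg active ingredient per kg grain (0.002%). Ten adults are released onto 10 g of treated grain in a plastic box. Mortality is recorded after 48 h. Triplicate, solvent-treated control.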

[9] = system: Spodoptera litura; test: Insecticidal activity against third-instar larval stage of Spodoptera litura assessed as mortality at 0.1% applied topically on the ventral side of the larvae measured after 24 hr by contact method
Summary of the method: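 Field-collected larvae are reared in the lab at 27 ± 1 °C and 70% RH. Two microliters of a 0.1% dichloromethane solution is applied to the ventral side. Ten treated larvae are kept per glass bottle and fed fresh castor leaves. Mortality is recorded at 24 h. Triplicate, solvent control.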

| Structure (SMILES) | mortality [1] | mortality [2] | EC50 [3] | EC50 [4] | EC50 [5] | EC50 [6] | EC50 [7] | mortality at 20 mg/kg [8] | mortality [9] |
| --- | --- | --- | --- | --- | --- | --- | --- | --- | --- |
| CCn1cc(C(=O)N/N=C/c2cccc(C)c2)c(=O)c2ccc(C)nc21 | 60% | 80% | 103 mg/L (≈ 296 µM) | 66.9 mg/L (≈ 192 µM) | 301 mg/L (≈ 865 µM) | 322 mg/L (≈ 924 µM) | 298 mg/L (≈ 854 µM) |  |  |
| CCn1cc(C(=O)N/N=C/c2ccccc2F)c(=O)c2ccc(C)nc21 | 30% | 90% | 107 mg/L (≈ 305 µM) | 78.3 mg/L (≈ 222 µM) | 359 mg/L (≈ 1020 µM) | 668 mg/L (≈ 1900 µM) | 540 mg/L (≈ 1530 µM) | 10% | 10% |
| CCn1cc(C(=O)N/N=C/c2ccccc2Cl)c(=O)c2ccc(C)nc21 | 30% | 10% | 143 mg/L (≈ 389 µM) | 90.1 mg/L (≈ 244 µM) | 246 mg/L (≈ 666 µM) | 593 mg/L (≈ 1610 µM) | 570 mg/L (≈ 1550 µM) | 10% | 10% |
| CCn1cc(C(=O)N/N=C/c2c(Cl)cccc2Cl)c(=O)c2ccc(C)nc21 | 30% | 100% | 114 mg/L (≈ 283 µM) | 87.2 mg/L (≈ 216 µM) | 298 mg/L (≈ 738 µM) | 255 mg/L (≈ 633 µM) | 282 mg/L (≈ 701 µM) |  | 10% |
| CCn1cc(C(=O)N/N=C/c2ccc(Cl)cc2)c(=O)c2ccc(C)nc21 | 10% | 40% | 119 mg/L (≈ 322 µM) | 87.2 mg/L (≈ 236 µM) | 308 mg/L (≈ 834 µM) | 371 mg/L (≈ 1000 µM) | 438 mg/L (≈ 1190 µM) |  |  |
| CCn1cc(C(=O)N/N=C/c2ccc(OC)c(OC)c2)c(=O)c2ccc(C)nc21 | 10% | 40% | 137 mg/L (≈ 346 µM) | 102 mg/L (≈ 259 µM) | 172 mg/L (≈ 435 µM) | 285 mg/L (≈ 722 µM) | 359 mg/L (≈ 909 µM) |  |  |
| CCn1cc(C(=O)N/N=C/c2cccc([N+](=O)[O-])c2)c(=O)c2ccc(C)nc21 | 10% | 80% | 212 mg/L (≈ 559 µM) | 89 mg/L (≈ 235 µM) | 245 mg/L (≈ 645 µM) | 272 mg/L (≈ 716 µM) | 287 mg/L (≈ 756 µM) |  |  |
| CCn1cc(C(=O)NN=C2C3CC4CC(C3)CC2C4)c(=O)c2ccc(C)nc21 | 0% | 50% | 258 mg/L (≈ 683 µM) | 133 mg/L (≈ 351 µM) | 405 mg/L (≈ 1070 µM) | 638 mg/L (≈ 1690 µM) | 524 mg/L (≈ 1380 µM) | 10% | 10% |
| CCn1cc(C(=O)N/N=C/c2ccc(Cl)cc2Cl)c(=O)c2ccc(C)nc21 | 40% | 100% | 121 mg/L (≈ 300 µM) | 119 mg/L (≈ 296 µM) | 354 mg/L (≈ 877 µM) | 495 mg/L (≈ 1230 µM) | 541 mg/L (≈ 1340 µM) |  |  |
| CCn1cc(C(=O)N/N=C/c2ccc(C)cc2)c(=O)c2ccc(C)nc21 | 20% | 70% | 195 mg/L (≈ 560 µM) | 87.3 mg/L (≈ 251 µM) | 372 mg/L (≈ 1070 µM) | 378 mg/L (≈ 1080 µM) | 374 mg/L (≈ 1070 µM) |  | 10% |
| CCCCC(O)(Cn1cncn1)c1ccc(Cl)cc1Cl (stereo unspecified) [HEXACONAZOLE] |  |  | 20.6 mg/L (≈ 65.6 µM) | 25.5 mg/L (≈ 81.2 µM) | 18.3 mg/L (≈ 58.2 µM) | 4.4 mg/L (≈ 14 µM) | 13 mg/L (≈ 41.4 µM) |  |  |
| CCOc1cc(/C=N/NC(=O)c2cn(CC)c3nc(C)ccc3c2=O)ccc1O | 22% | 90% | 185 mg/L (≈ 469 µM) | 92.1 mg/L (≈ 234 µM) | 356 mg/L (≈ 903 µM) | 400 mg/L (≈ 1010 µM) | 384 mg/L (≈ 974 µM) |  | 10% |
| CCn1cc(C(=O)N/N=C/c2ccc(F)cc2)c(=O)c2ccc(C)nc21 | 10% | 50% | 79.9 mg/L (≈ 227 µM) | 64.8 mg/L (≈ 184 µM) | 234 mg/L (≈ 665 µM) | 244 mg/L (≈ 692 µM) | 220 mg/L (≈ 624 µM) |  |  |
| CCn1cc(C(=O)N/N=C/c2ccc(O)cc2O)c(=O)c2ccc(C)nc21 | 25% | 40% | 196 mg/L (≈ 536 µM) | 144 mg/L (≈ 392 µM) | 342 mg/L (≈ 932 µM) | 650 mg/L (≈ 1770 µM) | 397 mg/L (≈ 1080 µM) |  |  |
| CCn1cc(C(=O)NN=C2CCCCC2)c(=O)c2ccc(C)nc21 | 0% | 70% | 62.6 mg/L (≈ 192 µM) | 34.2 mg/L (≈ 105 µM) | 166 mg/L (≈ 510 µM) | 188 mg/L (≈ 577 µM) | 177 mg/L (≈ 543 µM) | 15% |  |
| CCn1cc(C(=O)N/N=C/c2cccc(Br)c2)c(=O)c2ccc(C)nc21 | 20% | 20% | 209 mg/L (≈ 506 µM) | 125 mg/L (≈ 303 µM) | 439 mg/L (≈ 1060 µM) | 628 mg/L (≈ 1520 µM) | 380 mg/L (≈ 920 µM) |  | 10% |
